Reference: article PMC7616001 (Journal of medicinal chemistry, 2022)
“Also recorded” adds a separate entry of the source.

What was measured:
A2780 [1] = assay: MTT assay, 72 h continuous exposure, A2780 cells; assay type: cell-based, human
How it was run: (§1)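 Ovarian lines grown in RPMI with 10% FBS and 1% penicillin/streptomycin; A2780Cis kept on 2 μM cisplatin 3 days each week. HeLa grown in DMEM with the same supplements. 3 × 10^3 cells/well, overnight, then serial dilutions of DMSO stocks (final DMSO ≤0.1%); cisplatin stock in PBS. 72 h continuous exposure, MTT 0.5 mg/mL 3 h, formazan in DMSO, A570 normalised to untreated. IC50 from curves; ≥3 independent experiments.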

A2780cis = assay: MTT assay, 72 h continuous exposure, cisplatin-resistant A2780Cis cells; assay type: cell-based, human
How it was run: as §1

HeLa = assay: 24 h MTT assay, HeLa cells; assay type: cell-based, human; settings: read-out: IC50/24h
How it was run: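 HeLa in DMEM with 10% FBS and 1% penicillin/streptomycin, 3 × 10^3 cells/well, grown overnight. Fresh DMSO stocks (Ru content confirmed by ICP‑MS) serially diluted in medium; final DMSO ≤0.1%. 24 h exposure, then MTT 0.5 mg/mL for 3 h. Formazan dissolved in DMSO, A570 read and normalised to untreated wells. IC50 taken from dose–response curves; ≥3 independent experiments of 3 or 6 replicates.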

A2780 [2] = assay: 72 h crystal violet; assay type: cell-based, human; settings: read-out: IC50 (CV assay) A2780; 72 h CV assay
How it was run: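 Seeding and dosing as for MTT: 3 × 10^3 cells/well, overnight, final DMSO ≤0.1%, 72 h exposure. Wells washed with PBS and fixed in 4% paraformaldehyde for 15 min. Crystal violet stained, dried, dissolved in 96% ethanol and A570 read. IC50 derived from dose–response curves.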

HeLa cells [3] = assay: Whole cell uptake by ICP-MS; assay type: cell-based, human; settings: 10 μM
How it was run: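 2 × 10^6 cells per 60 mm plate, grown overnight. Incubated 4 h in fresh medium containing 10 μM test compound. Washed three times with PBS, detached with trypsin and counted for per‑cell metal uptake.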

[4] = Stability in DMSO and aqueous media by 1H NMR; assay type: physicochemical; settings: up to 48 h
How it was run: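 About 2 mM test compound in DMSO-d6 was mixed with 666 mM NaCl in D2O to give 100 mM NaCl final in DMSO/D2O (85/15, v/v). 1H NMR spectra were recorded at regular intervals up to 48 h.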

zebrafish embryos = assay: Zebrafish embryo toxicity and viability analysis; assay type: in vivo, zebrafish (Danio rerio)
How it was run: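 Wild‑type embryos, ten per 5 mL E3. Test compound at final 20, 30 or 40 μM, diluted from a 5 mM DMSO stock; DMSO vehicle at 10 μL/mL. Exposure from 26 hpf to 72 hpf at 28 °C, then scored for viability and morphology.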

HeLa cells [5] = assay: Intracellular distribution between nucleus and cytoplasm, ICP-MS; assay type: cell-based, human; settings: 10 μM, 24 h exposure
How it was run: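 5 × 10^6 HeLa per 100 mm plate, grown overnight. Exposed 24 h to 10 μM test compound, with 10 μM cisplatin as comparator. PBS‑washed, trypsinised, counted. Nuclear and cytoplasmic fractions isolated with a commercial kit. Protein measured by BCA assay, metal by ICP‑MS. Three experiments of ≥3 replicates.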

[6] = test system: mitochondria of HeLa cells; assay: Metal content in isolated mitochondria, ICP-MS; assay type: cell-based, human; settings: 20 μM, 24 h
[7] = test system: genomic DNA of HeLa cells; assay: Metalation of genomic DNA, ICP-MS; assay type: cell-based, human; settings: 20 μM, 24 h exposure
Cyclic voltammetry = assay type: physicochemical; settings: acetonitrile, 0.1 M NEt4BF4
[8] = test system: HO• radicals in HeLa cells; assay: Flow cytometric quantification of hydroxyl radicals with HPF probe; assay type: cell-based, human; settings: 10 μM, 4 h
How it was run: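 HeLa seeded at 0.75 × 10^6 cells per six‑well plate well, grown overnight, then treated 4 h at 10 μM. Cells trypsinised, washed with ice‑cold PBS and spun at 1200 rpm, 5 min, 4 °C. Probe‑stained cells analysed by flow cytometry, approximately 20,000 cells per sample.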

[9] = test system: mitochondria of HeLa cells; assay: Mitochondrial morphology, confocal imaging of mito-GFP HeLa cells; assay type: cell-based, human; settings: 1/2 × IC50/24h (20 μM)
[10] = test system: LC3-II/LC3-I in HeLa cells; assay: Western blot of autophagy marker proteins; assay type: cell-based, human; settings: 24 h
How it was run: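 ~2 million HeLa per 60 mm dish, grown to 80–90% confluency, then treated 24 h. Lysed in RIPA buffer with protease inhibitors. Membranes blocked with 2% skim milk in 0.1% Tween 20 for 30 min. Primary antibody 1:1000 overnight at 4 °C; HRP secondary antibody; LC3 forms detected.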

[11] = test system: RIP1 and RIP3 in HeLa cells; assay: Western blot of necroptosis marker proteins; assay type: cell-based, human; settings: 24 h
How it was run: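 Western blot for RIP1/RIP3: about 2 × 10^6 HeLa cells at 80–90% confluency were given test compound (10, 20, 40 μM) for 24 h, with shikonin as a reference necroptosis inducer. Cells were lysed in RIPA with protease inhibitors and run on 10/12% SDS-PAGE, then transferred to PVDF. Membranes were blocked in 2% milk, probed with primary antibody (1:1000, overnight, 4 °C), then with HRP secondary antibody (0.75:1000).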

[12] = test system: mitochondrial Ca^2+ level in HeLa cells; assay: Mitochondrial Ca2+ level, Rhod-2 AM imaging; assay type: cell-based, human; settings: 20 μM
[13] = test system: acidic vesicular organelles in HeLa cells; assay: Acridine orange assay; assay type: cell-based, human; settings: HeLa, 10, 20, 40 μM, 24 h
How it was run: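 HeLa cells in 35 mm dishes exposed to test compound at 10, 20 or 40 μM for 24 h, or rapamycin (1 μM, 24 h) as reference. Medium replaced with FBS-free medium containing 1 μM acridine orange for 25 min in the dark (37 °C, 5% CO2). Cells washed with PBS and overlaid with phenol red-free DMEM (4% FBS) for imaging.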

ER of HeLa cells = assay: ER imaging of ER-RFP-labeled HeLa cells; assay type: cell-based, human
How it was run: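 HeLa cells transduced with a CellLight ER-RFP BacMam 2.0 construct, replated on glass-bottom dishes overnight, then treated with test compound (20 or 40 μM) for 8 h or 24 h. A platinum–ferrocene complex (40 μM) served as positive control. After PBS washes, confocal images were taken in phenol red-free medium (ex 543 nm, em 584–655 nm) at constant exposure.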

For `Cc1ccc(C(C)C)cc1.O=C(C=C([O-])C(F)(F)F)[c-]1cccc1.[Cl-].[Fe+2].[Ru+2].c1cc[cH-]c1` [Compound 1, [(η^6-p-cymene)Ru(1,1,1-trifluoro-4-oxo-4-ferrocenyl-but-2-en-2-olate)Cl]], which “fold more potent compared to Ru1, Ru3 and Ru4” value (A2780 [1]; A2780 cells) is on record?
The value was 3−18 fold.

What about the IC50 (A2780 [1]; read-out: IC50 A2780, 72 h continuous exposure, MTT assay) of the same compound?
The IC50 was 2.5 ± 0.3 µM.

What about the “RF (A2780)” value (A2780cis; RF = IC50 in A2780Cis/IC50 in A2780) of the same compound?
Its value is 1.2.

What about the IC50 (A2780cis; read-out: IC50 A2780cis, 72 h continuous exposure, MTT assay) of the same compound?
Its IC50 is 3.1 ± 0.1 µM.

And the IC50 (HeLa)?
Its IC50 is 38 ± 3 µM.

What about the IC50 (A2780 [2]) of the same compound?
The IC50 was 7.2 ± 0.3 µM.

And the “fold higher accumulation than 3” value (HeLa cells [3]; 4 h)?
Its value is 3.5 fold.

What about the “times lower cellular accumulation compared to 4” value (HeLa cells [3]; 4 h) of the same compound?
The value was 1.6 times.

And the whole cell uptake (HeLa cells [3]; 4 h)?
Its whole cell uptake is 57 ± 9.7 pmol/10^6 cells.

What about the whole cell uptake (HeLa cells [3]; 4 h exposure) of the same compound?
Its whole cell uptake is 57.0 ± 9.7 picomole Ru/10^6 cells.

And the “stability in DMSO” value [4]?
The value was “no change was detected in the ^1H NMR spectrum up to 48 h”.

What about the “stability in DMSO-d6/D2O containing 100 mM NaCl” value [4] of the same compound?
Its value is “no significant spectral changes were observed up to 48 h”.

And the “morphology / visible toxic effects on embryos” value (zebrafish embryos; 72 hpf, up to 40 μM)?
Its value is “morphologically indistinguishable from untreated control embryos; also recorded: did not show any visible toxic effects”.

And the “animal viability at 72 hpf” value (zebrafish embryos; treated at 26 hpf, even at 40 μM dose)?
The value was 100%.

What about the “metal content in nuclear fraction relative to cytoplasmic fraction” value (HeLa cells [5]) of the same compound?
Its value is ~ 2.5 times.

What about the “Ru in mitochondria relative to Pt in mitochondria of cisplatin-treated cells” value [6] of the same compound?
Its value is ~ 4 fold.

What about the “metalation of genomic DNA” value [7] of the same compound?
The value was “comparable with that of the classical DNA-targeted Pt drug cisplatin”.

And the “oxidation potential (vs Fc^+/0)” value (Cyclic voltammetry)?
The value was 321 mV.

What about the “level of HO• radicals relative to untreated control” value [8] of the same compound?
Its value is ~ 7 fold.

What about the mitochondrial morphology [9] of the same compound?
The mitochondrial morphology was “rounded and punctate”.

What about the “ratio of LC3-II/LC3-I” value [10] of the same compound?
Its value is “no increase in the ratio of LC3-II/LC3-I”.

And the “expression level of RIP1 and RIP3” value [11]?
Its value is “increased the expression level of RIP1 and RIP3”.

What about the “increase in mitochondrial Ca^2+ level compared to untreated control” value [12] of the same compound?
The value was ~ 5 fold.

And the acidic vesicular organelles [13]?
The acidic vesicular organelles was “did not cause formation and promotion of acidic vesicular organelles”.

And the “ER dilation and vacuole formation” value (ER of HeLa cells)?
The value was “ER dilation and/or vacuole formation were not observed”.
